Laboratory results taken from ChEMBL document CHEMBL1148330, “Synthesis and biological evaluation of 14-alkoxymorphinans. 21. Novel 4-alkoxy and 14-phenylpropoxy derivatives of the mu opioid receptor antagonist cyprodime” (J Med Chem, 2004).
pEC50, pKi: −log10 of the molar value.

What was measured:
[1] = tested on: Mus musculus; test: Effective dose (sc) required for antinociceptive potency in vivo in the hotplate (HP) test in mice; assay type: functional
[2] = tested on: Mus musculus; test: Effective dose (sc) required for antinociceptive potency in vivo in the tail-flick (TF) test in mice; assay type: functional
[3] = tested on: Mus musculus; test: Effective dose (sc) required for antinociceptive potency in vivo in the paraphenylquinone writhing (PPQ) test in mice; assay type: functional
[4] = biological target: Kappa-type opioid receptor (Rattus norvegicus, UniProt P34975); test: Binding affinity determined by displacing [3H]U69,593 from Opioid receptor kappa 1 in rat brain membranes; assay type: cell membranes
Procedure, shortened: (§1)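 Competitive radioligand binding in rat brain membranes: [3H]DAMGO (µ), [3H][Ile5,6]deltorphin II (δ), [3H]U69,593 (κ). Ki reported as mean ± SEM. Selectivity ratios are Ki δ/Ki µ and Ki κ/Ki µ.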

[5] = biological target: T1, Kappa-type opioid receptor (Homo sapiens, UniProt P41145); test: Antagonistic activity against recombinant human Opioid receptor kappa 1 expressed in CHO cells when incubated with U69,593; assay type: functional, cell-based
Procedure, shortened: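 Membranes from CHO cells stably expressing the human κ opioid receptor, incubated with the agonist U69,593 in the presence of varying concentrations of compound. Antagonist Ke values reported as mean ± SEM.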

[6] = biological target: Opioid receptors; mu & delta (Rattus norvegicus) (UniProt P33533+P33535); test: Selectivity ratio of binding affinities between delta opioid receptors and mu opioid receptors in rat brain membranes; assay type: cell membranes; procedure, shortened: as §1
[7] = biological target: T2, Mu-type opioid receptor (Homo sapiens, UniProt P35372); test: Percent maximal stimulation of [35S]GTP-gamma-S, binding to recombinant human Opioid receptor mu 1 expressed in CHO cells; assay type: functional, cell-based
Procedure, shortened: (§2)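 Membranes from CHO cells stably expressing human µ, δ or κ opioid receptor, incubated with varying concentrations of compound in a [35S]GTPγS binding assay. Emax is % maximal stimulation of [35S]GTPγS binding. EC50 is the concentration giving 50% of the Emax value. Mean ± SEM.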

[8] = biological target: T2, Mu-type opioid receptor; test: Concentration necessary to produce 50% of the Emax value, i.e. to stimulate [35S]GTP-gamma-S, binding to recombinant human Opioid receptor mu 1 expressed in CHO cells; assay type: functional, cell-based; procedure, shortened: as §2
[9] = biological target: T3, Delta-type opioid receptor (Homo sapiens, UniProt P41143); test: Percent maximal stimulation of [35S]GTP-gamma-S, binding to recombinant human opioid receptor delta 1 expressed in CHO cells; assay type: functional, cell-based; procedure, shortened: as §2
[10] = biological target: Mu-type opioid receptor (Rattus norvegicus, UniProt P33535); test: Binding affinity determined by displacing [3H]DAMGO from Opioid receptor mu 1 in rat brain membranes; assay type: cell membranes; procedure, shortened: as §1
[11] = species on record: Rattus norvegicus; test: Selectivity ratio of binding affinities between kappa opioid receptors and mu opioid receptors in rat brain membranes; assay type: cell membranes; procedure, shortened: as §1
[12] = biological target: T1, Kappa-type opioid receptor; test: Concentration necessary to produce 50% of the Emax value, i.e. to stimulate [35S]GTP-gamma-S, binding to recombinant human Opioid receptor kappa 1 expressed in CHO cells; assay type: functional, cell-based; procedure, shortened: as §2
[13] = biological target: T3, Delta-type opioid receptor; test: Concentration necessary to produce 50% of the Emax value, i.e. to stimulate [35S]GTP-gamma-S, binding to recombinant human opioid receptor delta 1 expressed in CHO cells; assay type: functional, cell-based; procedure, shortened: as §2
[14] = biological target: T1, Kappa-type opioid receptor; test: Percent maximal stimulation of [35S]GTP-gamma-S, binding to recombinant human Opioid receptor kappa 1 expressed in CHO cells; assay type: functional, cell-based; procedure, shortened: as §2
[15] = biological target: T2, Mu-type opioid receptor; settings: CHO

Mu-type opioid receptor (Rattus norvegicus, UniProt P33535), sequence (P33535 whole entry): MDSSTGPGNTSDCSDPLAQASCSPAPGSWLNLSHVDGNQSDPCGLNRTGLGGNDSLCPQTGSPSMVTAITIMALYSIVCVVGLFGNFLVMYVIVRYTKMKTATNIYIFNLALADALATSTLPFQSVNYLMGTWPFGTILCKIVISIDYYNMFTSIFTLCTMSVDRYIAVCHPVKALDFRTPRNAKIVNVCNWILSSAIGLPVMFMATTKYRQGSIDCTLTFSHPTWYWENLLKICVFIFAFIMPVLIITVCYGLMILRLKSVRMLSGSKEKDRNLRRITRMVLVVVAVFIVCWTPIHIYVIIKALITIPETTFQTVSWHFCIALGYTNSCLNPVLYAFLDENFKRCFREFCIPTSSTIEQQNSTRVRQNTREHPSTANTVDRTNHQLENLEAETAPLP
T2 sequence (P35372 whole entry): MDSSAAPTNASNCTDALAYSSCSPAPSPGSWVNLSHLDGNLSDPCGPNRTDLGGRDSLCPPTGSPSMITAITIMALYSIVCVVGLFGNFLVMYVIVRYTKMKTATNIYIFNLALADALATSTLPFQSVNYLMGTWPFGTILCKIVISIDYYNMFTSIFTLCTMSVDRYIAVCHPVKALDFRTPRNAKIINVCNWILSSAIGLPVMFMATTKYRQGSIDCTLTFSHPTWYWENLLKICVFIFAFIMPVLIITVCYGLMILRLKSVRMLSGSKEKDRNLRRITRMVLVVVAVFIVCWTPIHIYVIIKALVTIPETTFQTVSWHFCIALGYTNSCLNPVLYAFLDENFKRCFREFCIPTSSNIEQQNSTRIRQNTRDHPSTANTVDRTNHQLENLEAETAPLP
T1 sequence (P41145 whole entry): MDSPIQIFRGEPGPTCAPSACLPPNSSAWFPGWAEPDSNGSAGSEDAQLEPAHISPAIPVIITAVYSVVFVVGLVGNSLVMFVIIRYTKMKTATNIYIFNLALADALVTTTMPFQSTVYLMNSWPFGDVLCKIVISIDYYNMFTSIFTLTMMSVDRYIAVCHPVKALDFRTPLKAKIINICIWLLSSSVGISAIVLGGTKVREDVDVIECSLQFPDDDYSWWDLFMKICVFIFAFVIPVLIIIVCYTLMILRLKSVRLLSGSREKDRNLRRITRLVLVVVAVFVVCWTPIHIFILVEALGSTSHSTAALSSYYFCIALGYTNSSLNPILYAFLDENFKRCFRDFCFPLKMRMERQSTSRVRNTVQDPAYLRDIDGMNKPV
Kappa-type opioid receptor (Rattus norvegicus, UniProt P34975), sequence (P34975 whole entry): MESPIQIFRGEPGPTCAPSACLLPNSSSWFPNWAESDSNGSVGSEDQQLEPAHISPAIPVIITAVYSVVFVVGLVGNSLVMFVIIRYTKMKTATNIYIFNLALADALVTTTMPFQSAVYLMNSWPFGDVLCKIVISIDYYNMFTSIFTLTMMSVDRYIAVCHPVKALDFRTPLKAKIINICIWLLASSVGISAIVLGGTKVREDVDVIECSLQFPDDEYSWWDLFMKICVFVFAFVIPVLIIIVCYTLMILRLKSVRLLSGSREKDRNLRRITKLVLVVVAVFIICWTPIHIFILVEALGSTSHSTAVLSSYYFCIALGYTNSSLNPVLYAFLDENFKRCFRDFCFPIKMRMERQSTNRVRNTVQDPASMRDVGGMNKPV
T3 sequence (P41143 whole entry): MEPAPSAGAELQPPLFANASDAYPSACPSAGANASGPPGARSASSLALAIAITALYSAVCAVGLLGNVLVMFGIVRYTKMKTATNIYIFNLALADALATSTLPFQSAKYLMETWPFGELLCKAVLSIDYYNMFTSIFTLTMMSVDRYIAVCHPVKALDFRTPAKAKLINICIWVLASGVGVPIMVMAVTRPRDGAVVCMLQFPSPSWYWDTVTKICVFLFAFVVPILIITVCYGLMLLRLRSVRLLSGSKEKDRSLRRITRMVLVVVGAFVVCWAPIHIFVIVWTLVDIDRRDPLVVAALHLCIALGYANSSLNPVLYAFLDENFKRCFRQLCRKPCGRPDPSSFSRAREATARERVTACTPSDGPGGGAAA
Opioid receptors; mu & delta (Rattus norvegicus), sequence (P33533 whole entry, looked up): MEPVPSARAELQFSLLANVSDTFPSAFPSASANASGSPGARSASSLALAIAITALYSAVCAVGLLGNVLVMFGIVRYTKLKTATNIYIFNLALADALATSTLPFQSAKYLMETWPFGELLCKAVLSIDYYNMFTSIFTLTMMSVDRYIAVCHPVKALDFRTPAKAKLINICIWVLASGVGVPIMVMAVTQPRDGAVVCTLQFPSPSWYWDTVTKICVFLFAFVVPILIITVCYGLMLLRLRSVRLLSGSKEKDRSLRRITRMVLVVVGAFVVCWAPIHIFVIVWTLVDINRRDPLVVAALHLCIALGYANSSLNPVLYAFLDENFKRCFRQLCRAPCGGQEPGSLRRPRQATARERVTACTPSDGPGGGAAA
Opioid receptors; mu & delta (Rattus norvegicus), sequence (P33535 whole entry, looked up): as the sequence (P33535 whole entry) above

Work on CO[C@@]12CCC(=O)[C@]3(C)Oc4c(O)ccc5c4[C@@]31CCN(C)[C@@H]2C5 yielded an ED50 [1] of 0.03 mg/kg, an ED50 [2] of 0.03 mg/kg and an ED50 [3] of 0.009 mg/kg.

O=C1CC[C@@]2(OCCCc3ccccc3)[C@H]3Cc4cccc5c4[C@@]2(CCN3CC2CC2)C1O5 (some centres undefined) gave a pKi [4] of 4.64, a Ke [5] of 8.54 nM and a Selectivity ratio [6] of 55. For the same compound, the Emax [7] was 43%, the pEC50 [8] was 8.01 and the ED50 [1] was 0.68 mg/kg. For the same compound, the ED50 [2] was 0.187 mg/kg, the ED50 [3] was 0.0094 mg/kg and the Emax [9] was 17%. For the same compound, the pKi [10] was 6.08, the Selectivity ratio [11] was 27 and the pEC50 [12] was < 5.00. For the same compound, the pEC50 [13] was 7.06.

With CCCCCCOc1cccc2c1[C@]13CCN(CC4CC4)[C@H](C2)[C@]1(OC)CCC(=O)C3 the pKi [4] was 3.36, the Selectivity ratio [6] was 26 and the pKi [10] was 4.35. For the same compound, the Selectivity ratio [11] was 9.8.

With O=C1CC[C@@]2(OCCCc3ccccc3)[C@H]3Cc4cccc(O)c4[C@@]2(CCN3CC2CC2)C1 the pKi [4] was 5.23, the Selectivity ratio [6] was 13 and the Emax [7] was 35%. The pEC50 [8] was 8.46, the ED50 [1] was 0.04 mg/kg and the ED50 [2] was 0.05 mg/kg. The ED50 [3] was 0.0014 mg/kg, the Emax [9] was 49% and the pKi [10] was 6.40. For the same compound, the Selectivity ratio [11] was 15, the Emax [14] was 45.8% and the pEC50 [12] was 8.35. For the same compound, the pEC50 [13] was 8.10.

COc1cccc2c1[C@]13CCN(CC4CC4)[C@H](C2)[C@]1(OCCCc1ccccc1)CCC(=O)C3 was tested, and the pKi [4] was 5.13, the Ke [5] was 2.52 nM and the Selectivity ratio [6] was 50. For the same compound, the Emax [7] was 35%, the pEC50 [8] was 8.71 and the ED50 [1] was 0.3 mg/kg. For the same compound, the ED50 [2] was 0.28 mg/kg, the ED50 [3] was 0.06 mg/kg and the Emax [9] was 22%. For the same compound, the pKi [10] was 6.47, the Selectivity ratio [11] was 22 and the pEC50 [12] was < 5.00. The pEC50 [13] was 7.69.

COc1cccc2c1[C@]13CCN(CC4CC4)[C@H](C2)[C@]1(OC)CCC(=O)C3 [CYPRODIME] gave a pKi [4] of 3.96, a Ke [5] of 26.1 nM and a Selectivity ratio [6] of 39. The Ke [15] was 12.4 nM, the Emax [7] was 33% and the Emax [9] was 18%. It also gave a pKi [10] of 4.97, a Selectivity ratio [11] of 10 and an Emax [14] of 18.8%. For the same compound, the pEC50 [12] was 6.93 and the pEC50 [13] was 5.96.

Work on CCCCOc1cccc2c1[C@]13CCN(CC4CC4)[C@H](C2)[C@]1(OCCCc1ccccc1)CCC(=O)C3 yielded a pKi [4] of 3.82, a Selectivity ratio [6] of 16 and a pKi [10] of 4.83. For the same compound, the Selectivity ratio [11] was 10.

In the case of CO[C@@]12CCC(=O)C[C@@]13CCN(CC1CC1)[C@@H]2Cc1cccc(OCCCc2ccccc2)c13, the pKi [4] was 3.68, the Selectivity ratio [6] was 33 and the pKi [10] was 4.36. It also gave a Selectivity ratio [11] of 4.8.

CCCCOc1cccc2c1[C@]13CCN(CC4CC4)[C@H](C2)[C@]1(OC)CCC(=O)C3 showed a pKi [4] of 3.58, a Ke [5] of 120 nM and a Selectivity ratio [6] of 55. The Ke [15] was 11.1 nM, the pEC50 [8] was < 5.00 and the Emax [9] was 22%. For the same compound, the pKi [10] was 4.86, the Selectivity ratio [11] was 19 and the pEC50 [12] was < 5.00. For the same compound, the pEC50 [13] was 5.79.

CO[C@@]12CCC(=O)C[C@@]13CCN(CC1CC1)[C@@H]2Cc1cccc(OCc2ccccc2)c13 gave a pKi [4] of 4.25, a Selectivity ratio [6] of 18 and a pKi [10] of 4.94. For the same compound, the Selectivity ratio [11] was 4.9.
